Assay results from different studies.
Protocols differ between the studies behind these lines.
Mode: inhibitor
rep main protease: Replicase polyprotein 1ab, main protease (rep, Severe acute respiratory syndrome coronavirus 2, UniProt P0DTD1)
rep methyltransferase: Replicase polyprotein 1ab, methyltransferase (rep, Severe acute respiratory syndrome coronavirus 2, UniProt P0DTD1)
rep papain-like protease: Replicase polyprotein 1ab, papain-like protease (rep, Severe acute respiratory syndrome coronavirus 2, UniProt P0DTD1)

| SMILES | target | test | conditions | IC50 [µM] |
| --- | --- | --- | --- | --- |
| CN(C)[C@@H]1C(O)=C(C(N)=O)C(=O)[C@@]2(O)C(O)=C3C(=O)c4c(O)cccc4[C@@](C)(O)[C@H]3[C@H](O)[C@@H]12 | rep main protease | enzyme activity, luciferase | – | > 240 |
| CN(CCCN1c2ccccc2CCc2ccccc21)CC(=O)c1ccc(Cl)cc1 | rep main protease | enzyme activity | – | 11.4 |
| Cc1cc(-c2nn3c(-c4ccccc4)nnc3s2)c2ccccc2n1 | rep methyltransferase | enzyme activity | – | 40.4 |
| CC[C@]12C=CCN3CC[C@@]4(c5cc([C@@]6(C(=O)OC)C[C@@H]7C[C@@H](C(C)(F)F)C[N@](CCc8c6[nH]c6ccccc86)C7)c(OC)cc5N(C)[C@H]4[C@@](O)(C(=O)OC)[C@@H]1OC(C)=O)[C@@H]32 | rep main protease | enzyme activity | – | > 20 |
| CCOc1nc2cccc(C(=O)O)c2n1Cc1ccc(-c2ccccc2-c2nnn[nH]2)cc1 | rep main protease | enzyme activity | – | > 240 |
| Nc1ccc(C(=O)N2CC3(CCC3)C[C@H]2CNC(=O)c2cncc3ccccc23)cc1O | rep main protease | enzyme activity | – | 29.6 |
| COc1cc(C[C@@H](C)[C@@H](C)Cc2cc(O)c(OC)c(OC)c2)cc(O)c1OC | rep papain-like protease | enzyme activity, FRET | – | 5.23 |
| CC(Cc1ccc(O)c(O)c1)C(C)Cc1ccc(O)c(O)c1 (stereo not drawn) | rep methyltransferase | enzyme activity | – | 10.3 |
| COc1ccc2nc(S)[nH]c2c1 | rep main protease | enzyme activity | – | > 20 |
| Cc1ccc2nc(-c3ccc(-c4ccccc4C(=O)O)o3)cc(C(=O)O)c2c1 | rep methyltransferase | enzyme activity | – | 56.4 |
| Sc1ncnc2nc[nH]c12 | rep papain-like protease | enzyme activity, FRET | pH 7.5 | > 60 |
| O=C1C(Cl)=C(Cl)C(=O)C(Cl)=C1Cl | rep main protease | enzyme activity | – | 0.18 |
| Cc1cc2c(C(C)C)c(O)c(O)c(C=O)c2c(O)c1-c1c(C)cc2c(C(C)C)c(O)c(O)c(C=O)c2c1O | rep methyltransferase | enzyme activity | – | 11.6 |
| COc1ccc(O)c(C=NN2C(=O)c3ccccc3NC2c2cc(OC)ccc2O)c1 (stereo not drawn) | rep main protease | enzyme activity in cells | – | 6.5 |
| CN(C(=O)[C@H](Cc1ccccc1)NC(=O)[C@@H](NC(=O)OCc1ccccc1)C(C)(C)C)N(C#N)CCC(N)=O | rep main protease | enzyme activity | – | 0.236 |
| CC(C)N(CCC(=O)c1ccc2ccccc2c1)Cc1ccccc1 | rep methyltransferase | enzyme activity | – | 5.99 |
| O=C(NCCCNc1nc(Nc2cccc(NC(=O)N3CCCC3)c2)ncc1I)c1cccs1 | rep main protease | enzyme activity | – | 8.7 |
| CCCCCC/C=C\CCCCCCCCCc1cc(O)cc(O)c1 | rep main protease | enzyme activity | with preincubation | > 100 |
| CCCCCCCC/C=C\CCCCCCCC(=O)NCCc1ccc(O)c(O)c1 | rep methyltransferase | enzyme activity | – | 53.4 |
| Cc1cc(C)cc(N2C(=O)CC(Sc3nnc[nH]3)C2=O)c1 (stereo not drawn) | rep main protease | enzyme activity, fluorescence | – | > 20 |
| CC1(C)CC(=O)c2c(oc3c(Cl)cc(NS(=O)(=O)c4ccc5ccccc5c4)cc23)C1 | rep methyltransferase | enzyme activity | – | 87 |
| CC(C)c1cccc(NC(=O)C2CC(=O)Nc3ccccc32)c1 (stereo not drawn) | rep main protease | enzyme activity | – | 3.72 |
| COc1ccc2[nH]c([S+]([O-])Cc3ncc(C)c(OC)c3C)nc2c1 (stereo not drawn) | rep main protease | enzyme activity | – | > 20 |
| COC(=O)C1=C(C)NC(C)=C(C(=O)OCCN2CCN(C(c3ccccc3)c3ccccc3)CC2)C1c1cccc([N+](=O)[O-])c1 (stereo not drawn) | rep main protease | enzyme activity, luciferase | – | > 240 |
